Values after ≈ are worked out from the molar mass of the structure shown.
What was measured:
Assay type in all cases: functional
[1] = test system: Mycobacterium tuberculosis; experiment: Antimicrobial activity against wild type Mycobacterium tuberculosis 16C12 after 4 weeks by 7H agar proportion method
In short: (§1)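 EMB MIC by 7H10 agar proportion for clones selected from M. tuberculosis strain 210. About 10^9 cells from liquid culture (OD600 ~1.5, resuspended in 7H9) were plated on 7H10 with EMB at 8, 16 or 32 µg/ml final, incubated 37°C for 4 weeks. Colonies were subcultured in EMB-free 7H9 before testing, and embCAB was genotyped.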

[2] = test system: Mycobacterium tuberculosis; experiment: Antimicrobial activity against wild type Mycobacterium tuberculosis 210 after 4 weeks; conditions: Mycobacterium tuberculosis, 210, 672 h
In short: (§2)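 Isogenic embB mutants made by allelic exchange in strain 210. PCR-built fragments carried the codon of interest; double-crossover colonies were screened by molecular beacon assay and confirmed by direct embB sequencing. MICs of EMB, INH and RIF were determined by radiometric Bactec 460TB and 7H10 agar proportion, alongside parent 210.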

[3] = test system: Mycobacterium tuberculosis; experiment: Antimicrobial activity against wild type Mycobacterium tuberculosis 8C3 after 4 weeks by Bactec 460TB method; conditions: 8C3, 672 h
[4] = test system: Mycobacterium tuberculosis; experiment: Antimicrobial activity against wild type Mycobacterium tuberculosis 210 after 4 weeks by 7H agar proportion method
In short: (§3)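 Parental M. tuberculosis strain 210 with no EMB exposure. EMB MIC determined in parallel by 7H10 agar proportion and radiometric Bactec 460TB.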

[5] = test system: Mycobacterium tuberculosis; experiment: Antimicrobial activity against wild type Mycobacterium tuberculosis 8C2 after 4 weeks by 7H agar proportion method; in short: as §1
[6] = test system: Mycobacterium tuberculosis; experiment: Antimicrobial activity against wild type Mycobacterium tuberculosis 8C1 after 4 weeks by Bactec 460TB method; conditions: 8C1, 672 h
In short: (§4)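 EMB MIC by radiometric Bactec 460TB liquid method for clones from strain 210. The clones were selected on 7H10 containing 8, 16 or 32 µg/ml EMB final (~10^9 cells plated, 37°C, 4 weeks), then subcultured in 7H9 without EMB before MIC testing. embCAB was genotyped.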

[7] = test system: Mycobacterium tuberculosis; experiment: Antimicrobial activity against wild type Mycobacterium tuberculosis NJT210CGG-CAG after 4 weeks; conditions: 672 h; in short: as §2
[8] = test system: Mycobacterium tuberculosis; experiment: Antimicrobial activity against wild type Mycobacterium tuberculosis 8C6 after 4 weeks by Bactec 460TB method; conditions: 8C6, 672 h
[9] = test system: Mycobacterium tuberculosis; experiment: Antimicrobial activity against wild type Mycobacterium tuberculosis 16C10 after 4 weeks by Bactec 460TB method; conditions: 16C10, 672 h; in short: as §4
[10] = test system: Mycobacterium tuberculosis; experiment: Antimicrobial activity against wild type Mycobacterium tuberculosis 8C1 after 4 weeks by 7H agar proportion method; in short: as §1
[11] = test system: Mycobacterium tuberculosis; experiment: Antimicrobial activity against wild type Mycobacterium tuberculosis 16C12 assessed as inhibition of growth after 4 weeks by Bactec 460TB method; conditions: 16C12, 672 h; in short: as §4
[12] = test system: Mycobacterium tuberculosis; experiment: Antimicrobial activity against wild type Mycobacterium tuberculosis 8C6 after 4 weeks by 7H agar proportion method; in short: as §1
[13] = test system: Mycobacterium tuberculosis; experiment: Antimicrobial activity against wild type Mycobacterium tuberculosis 8C2 after 4 weeks by Bactec 460TB method; conditions: 8C2, 672 h; in short: as §4
[14] = test system: Mycobacterium tuberculosis; experiment: Antimicrobial activity against wild type Mycobacterium tuberculosis 210 after 4 weeks by Bactec 460TB method; conditions: Mycobacterium tuberculosis, 210, 672 h; in short: as §3
[15] = test system: Mycobacterium tuberculosis; experiment: Antimicrobial activity against wild type Mycobacterium tuberculosis 16C10 after 4 weeks by 7H agar proportion method; in short: as §1

Compound	MIC [1] [µg/mL]	MIC [2] [µg/mL]	MIC [3] [µg/mL]	MIC [4] [µg/mL]	MIC [5] [µg/mL]	MIC [6] [µg/mL]	MIC [7] [µg/mL]	MIC [8] [µg/mL]	MIC [9] [µg/mL]	MIC [10] [µg/mL]	MIC [11] [µg/mL]	MIC [12] [µg/mL]	MIC [13] [µg/mL]	MIC [14] [µg/mL]	MIC [15] [µg/mL]
CC[C@@H](CO)NCCN[C@@H](CC)CO [ETHAMBUTOL]	8 (≈ 39.2 µM)	2 (≈ 9.79 µM)	4 (≈ 19.6 µM)	2 (≈ 9.79 µM)	8 (≈ 39.2 µM)	2 (≈ 9.79 µM)	2 (≈ 9.79 µM)	2 (≈ 9.79 µM)	2 (≈ 9.79 µM)	6 (≈ 29.4 µM)	3 (≈ 14.7 µM)	4 (≈ 19.6 µM)	4 (≈ 19.6 µM)	2 (≈ 9.79 µM)	6 (≈ 29.4 µM)
NNC(=O)c1ccncc1 [ISONIAZID]	–	0.05 (≈ 0.365 µM)	–	–	–	–	0.05 (≈ 0.365 µM)	–	–	–	–	–	–	–	–
CO[C@H]1/C=C/O[C@@]2(C)Oc3c(C)c(O)c4c(O)c(c(/C=N/N5CCN(C)CC5)c(O)c4c3C2=O)NC(=O)/C(C)=C\C=C\[C@H](C)[C@H](O)[C@@H](C)[C@@H](O)[C@@H](C)[C@H](OC(C)=O)[C@@H]1C [RIFAMPIN]	–	0.05 (≈ 0.0608 µM)	–	–	–	–	0.05 (≈ 0.0608 µM)	–	–	–	–	–	–	–	–

From ChEMBL document CHEMBL1212742 (2010)
